Laboratory results published in ChEMBL document CHEMBL2346548, “Design, synthesis, and structure-activity relationship studies of tryptanthrins as antitubercular agents” (J Nat Prod, 2013).
≈ marks a conversion by molar mass, not a printed value.

Key:
[1] = Tmax in C57BL/6 mouse at 40 mg/kg, po; format: ADME, organism-based; set-up: dose 40 mg/kg, route oral; conditions: in vivo
Summary of the method: (§1)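 Female C57BL/6 mice, single 40 mg/kg oral gavage; three mice per time point; plasma at 30 min to 24 h, LC-MS; noncompartmental parameters reported as means.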

[2] = Tmax in Sprague-Dawley rat at 20 mg/kg, po; format: ADME, organism-based; set-up: dose 20 mg/kg, route oral; conditions: in vivo
[3] = AUC (0 to infinity) in C57BL/6 mouse at 40 mg/kg, po; format: ADME, organism-based; set-up: dose 40 mg/kg, route oral, time infinity; conditions: plasma
[4] = Solubility in simulated intestinal fluid at pH 7.6 by HPLC method; format: physicochemical
Summary of the method: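 Simulated intestinal fluid medium; each analogue 200 μM final in 2% DMSO, shaken 24 h at room temperature, then HPLC with photodiode array read at 230 nm; duplicate, means given.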

[5] = Cmax in Sprague-Dawley rat at 20 mg/kg, po; format: ADME, organism-based; set-up: dose 20 mg/kg, route oral; conditions: in vivo
[6] = Metabolic stability in human liver microsomes assessed as parent compound remaining at 1 uM incubated for 1 hr by HPLC-MS/MS method; format: ADME, Microsome; conditions: read-out: Stability
Summary of the method: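 Pooled mixed-gender human liver microsomes (0.3 mg/mL protein), 1 μM compound with NADP-regenerating system in phosphate buffer pH 7.4, 1 h at 37 °C; parent measured at start and end by HPLC-MS/MS; duplicate means.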

[7] = Permeability across basolateral to apical side in human Caco2 cells incubated for 1 hr at 37 degC by HPLC-MS/MS method; format: ADME, cell-based; conditions: Caco-2
Vero = assay: Cytotoxicity against african green monkey Vero cells; format: cell-based, Chlorocebus sabaeus; conditions: Chlorocebus sabaeus, Vero; read-out: IC50
[8] = Solubility in simulated gastric fluid at pH 1.5 by HPLC method; format: physicochemical
Summary of the method: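 Compound at 200 μM final in 2% DMSO in simulated gastric fluid, shaken 24 h at room temperature; HPLC-photodiode array detection at 230 nm; duplicate means.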

[9] = Oral bioavailability in Sprague-Dawley rat at 20 mg/kg; format: ADME, organism-based; conditions: in vivo
[10] = Protein binding in human plasma at 10 uM incubated for 8 hrs at 37 degC by equilibrium dialysis method; format: ADME, cell-free; conditions: read-out: PPB (converted)
Summary of the method: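 Equilibrium dialysis: 10 μM compound in 1% DMSO in human plasma vs 0.05 M phosphate buffer pH 7.5 across 12–14 K cutoff membrane, at least 8 h at 37 °C; HPLC-photodiode detection at 230 nm; duplicate means.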

[11] = Permeability across apical to basolateral side in human Caco2 cells incubated for 1 hr at 37 degC by HPLC-MS/MS method; format: ADME, cell-based; conditions: Caco-2
Summary of the method: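 TC7 (Caco-2 subclone) monolayer; 10 μM compound in 1% DMSO in HBSS-MES pH 6.5 on apical donor side, basolateral receiver pH 7.4; shaken 1 h at 37 °C; receiver sampled, HPLC-MS/MS; duplicate means.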

[12] = AUC (0 to infinity) in Sprague-Dawley rat at 5 mg/kg, iv; format: ADME, organism-based; set-up: time infinity, dose 5 mg/kg, route intravenous; conditions: plasma
[13] = AUC (0 to infinity) in Sprague-Dawley rat at 20 mg/kg, po; format: ADME, organism-based; set-up: time infinity, dose 20 mg/kg, route oral; conditions: plasma
[14] = test system: Mycobacterium tuberculosis; assay: Antitubercular activity against non-replicating Mycobacterium tuberculosis H37Rv incubated for 10 days by LORA method; format: functional; conditions: 240 h
Summary of the method: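 H37Rv carrying pFCA-luxAB was adapted to low oxygen by gradual self-depletion in a sealed, slowly stirred flask. It was then exposed to compounds for 10 days under anaerobic conditions. Cultures recovered for 28 h in ambient oxygen before n-decanal substrate was added and luminescence read. MIC was the lowest concentration giving a 90% reduction in luminescence versus untreated controls.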

[15] = Aqueous solubility in PBS buffer at pH 7.4 by HPLC method; format: physicochemical; conditions: PBS buffer, read-out: solubility
Summary of the method: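 Compound at 200 μM final in 2% DMSO in PBS pH 7.4, shaken 24 h at room temperature; quantified by HPLC with photodiode array detection at 230 nm; duplicate, mean reported.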

[16] = test system: Mycobacterium tuberculosis; assay: Antitubercular activity against Mycobacterium tuberculosis H37Rv incubated at 37 degC for 14 days in presence of 40% human serum by microplate alamar blue assay; format: functional; conditions: 336 h
Summary of the method: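 This is the MABA run in 7H9 broth containing 40% human serum. Compounds were 2-fold serially diluted, and wells were inoculated with H37Rv at 2 × 10⁵ CFU/mL. Incubation was at 37 °C for 14 days, then Alamar Blue was added. MIC was the lowest concentration preventing the blue-to-pink colour change.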

[17] = Clearance in Sprague-Dawley rat at 5 mg/kg, iv; format: ADME, organism-based; set-up: dose 5 mg/kg, route intravenous; conditions: in vivo
Summary of the method: (§2)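 Male Sprague-Dawley rats (n = 3), single 5 mg/kg iv dose as solution in PEG300/DMSO 50:50; plasma sampled 0.083–24 h, LC-MS bioanalysis; noncompartmental analysis, means.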

[18] = Efflux ratio in human Caco2 cells incubated for 1 hr at 37 degC by HPLC-MS/MS method; format: ADME, cell-based; conditions: Caco-2
[19] = Half life in Sprague-Dawley rat at 20 mg/kg, po; format: ADME, organism-based; set-up: dose 20 mg/kg, route oral; conditions: in vivo
[20] = test system: Mycobacterium tuberculosis; assay: Antitubercular activity against Mycobacterium tuberculosis H37Rv incubated at 37 degC for 7 days by microplate alamar blue assay; format: functional; conditions: Mycobacterium tuberculosis, H37Rv, 168 h
Summary of the method: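 Mtb H37Rv was grown in 7H9 broth with glycerol, Casitone, 10% OADC and 0.05% Tween 80 to OD600 0.4. Compounds were 2-fold serially diluted from DMSO stocks in 7H9, and wells were inoculated at 2 × 10⁵ CFU/mL. After 7 days at 37 °C, Alamar Blue was added and read after a further 24 h. MIC was the lowest concentration preventing the blue-to-pink change.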

[21] = Elimination half life in Sprague-Dawley rat at 5 mg/kg, iv; format: ADME, organism-based; set-up: dose 5 mg/kg, route intravenous; conditions: in vivo, read-out: beta t1/2 (converted); summary of the method: as §2
[22] = Cmax in C57BL/6 mouse at 40 mg/kg, po; format: ADME, organism-based; set-up: dose 40 mg/kg, route oral; conditions: in vivo; summary of the method: as §1
[23] = Volume of distribution in Sprague-Dawley rat at 5 mg/kg, iv; format: ADME, organism-based; set-up: dose 5 mg/kg, route intravenous; conditions: in vivo; summary of the method: as §2
[24] = Half life in C57BL/6 mouse at 40 mg/kg, po formulated in 0.5% methylcellulose; format: ADME, organism-based; set-up: dose 40 mg/kg, route oral; conditions: in vivo; summary of the method: as §1
[25] = test system: Mycobacterium tuberculosis; assay: Antitubercular activity against Mycobacterium tuberculosis Erdman ATCC 35801 infected in C57BL/6 mouse assessed as viable bacterial load in lung at 200 mg/kg twice daily through gavage 5 days per week for 4 weeks starting on 10th day post-infection (reference value: 6.49 +/- 0.10 log10CFU/lung); format: functional
Salmonella typhimurium [26] = assay: Mutagenicity in Salmonella typhimurium TA100 assessed as mean revertant colonies at 0.25 to 240 ug/well in absence of rat liver S9 fraction; format: toxicity, organism-based; conditions: salmonella enterica subsp. enterica serovar typhimurium
Summary of the method: (§3)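 MicroAmes: strains preincubated with or without Aroclor-induced rat liver S9, duplicate wells, six concentrations 0.25–250 μg equivalents/well; DMSO vehicle, 4-nitroquinoline-N-oxide (−S9) and 2-aminoanthracene (+S9) positive controls; revertant colonies counted; cytotoxicity noted as reduced revertants or background lawn; precipitation recorded.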

[27] = Tmax in C57BL/6 mouse at 40 mg/kg, po formulated in 30% HP-beta-CD; format: ADME, organism-based; set-up: dose 40 mg/kg, route oral; conditions: in vivo; summary of the method: as §1
[28] = test system: Mycobacterium tuberculosis; assay: Antitubercular activity against Mycobacterium tuberculosis Erdman ATCC 35801 infected in C57BL/6 mouse assessed as viable bacterial load in spleen at 200 mg/kg twice daily through gavage 5 days per week for 4 weeks starting on 10th day post-infection (reference value: 4.79 +/- 0.21 log10CFU/spleen); format: functional
Salmonella typhimurium [29] = assay: Toxicity in Salmonella typhimurium TA100 assessed as compound level per well causing cytotoxicity at 0.25 to 240 ug/well in presence of rat liver S9 fraction; format: organism-based; conditions: salmonella enterica subsp. enterica serovar typhimurium; summary of the method: as §3
[30] = AUC (0 to infinity) in C57BL/6 mouse at 40 mg/kg, po formulated in 30% HP-beta-CD; format: ADME, organism-based; set-up: time infinity, dose 40 mg/kg, route oral; conditions: plasma
[31] = AUC (0 to infinity) in C57BL/6 mouse at 40 mg/kg, po formulated in 0.5% methylcellulose; format: ADME, organism-based; set-up: dose 40 mg/kg, route oral, time infinity; conditions: in vivo
[32] = test system: Mycobacterium tuberculosis; assay: Antitubercular activity against Mycobacterium tuberculosis Erdman ATCC 35801 infected in C57BL/6 mouse assessed as viable bacterial load in lung at 200 mg/kg/day through gavage 5 days per week for 4 weeks starting on 10th day post-infection (reference value: 6.49 +/- 0.10 log10CFU/lung); format: functional
Salmonella typhimurium [33] = assay: Mutagenicity in Salmonella typhimurium TA98 assessed as mean revertant colonies at 0.25 to 240 ug/well in absence of rat liver S9 fraction; format: toxicity, organism-based; conditions: salmonella enterica subsp. enterica serovar typhimurium; summary of the method: as §3
Salmonella typhimurium [34] = assay: Toxicity in Salmonella typhimurium TA100 assessed as compound level per well causing cytotoxicity at 0.25 to 240 ug/well in absence of rat liver S9 fraction; format: organism-based; conditions: salmonella enterica subsp. enterica serovar typhimurium; summary of the method: as §3
[35] = Tmax in C57BL/6 mouse at 40 mg/kg, po formulated in 0.5% methylcellulose; format: ADME, organism-based; set-up: dose 40 mg/kg, route oral; conditions: in vivo; summary of the method: as §1
[36] = test system: Mycobacterium tuberculosis; assay: Antitubercular activity against Mycobacterium tuberculosis Erdman ATCC 35801 infected in C57BL/6 mouse assessed as viable bacterial load in spleen at 200 mg/kg/day through gavage 5 days per week for 4 weeks starting on 10th day post-infection (reference value: 4.79 +/- 0.21 log10CFU/spleen); format: functional
[37] = Cmax in C57BL/6 mouse at 40 mg/kg, po formulated in 30% HP-beta-CD; format: ADME, organism-based; set-up: dose 40 mg/kg, route oral; conditions: in vivo; summary of the method: as §1
Salmonella typhimurium [38] = assay: Mutagenicity in Salmonella typhimurium TA98 assessed as mean revertant colonies at 0.25 to 240 ug/well in presence of rat liver S9 fraction; format: toxicity, organism-based; conditions: salmonella enterica subsp. enterica serovar typhimurium; summary of the method: as §3
[39] = Cmax in C57BL/6 mouse at 40 mg/kg, po formulated in 0.5% methylcellulose; format: ADME, organism-based; set-up: dose 40 mg/kg, route oral; conditions: in vivo; summary of the method: as §1
Salmonella typhimurium [40] = assay: Mutagenicity in Salmonella typhimurium TA100 assessed as mean revertant colonies at 0.25 to 240 ug/well in presence of rat liver S9 fraction; format: toxicity, organism-based; conditions: salmonella enterica subsp. enterica serovar typhimurium; summary of the method: as §3

SMILES | Tmax [2] [h] | solubility [4] [µM] | Cmax [5] [ng/mL] | remaining at 1 h, 1 µM [6] [%] | Papp B→A at 1 h [7] [×10⁻⁶ cm/s] | IC50 (Vero) [µg/mL] | solubility [8] [µM] | bioavailability [9] [%] | fraction unbound at 8 h, 10 µM [10] | Papp A→B at 1 h [11] [×10⁻⁶ cm/s] | AUC(0-inf) [12] [ng·h/mL] | AUC(0-inf) [13] [ng·h/mL] | MIC90 [14] [µg/mL] | solubility [15] [µM] | MIC [16] [µg/mL] | clearance [17] [mL/min/kg] | efflux ratio at 1 h [18] | half-life [19] [h] | MIC [20] [µg/mL] | half-life [21] [h] | also measured
O=C1c2cc(C(=O)N3CCCCC3)ccc2-n2c1nc1ccccc1c2=O | 1 | 27.5 (≈ 9.88 µg/mL) | 30 | 105 | 26 | > 10 | 10.2 (≈ 3.67 µg/mL) | 3.16 | 0.011 | 59.9 | 1070 | 140 | > 10 | 16.3 (≈ 5.86 µg/mL) | 2 | 81 | > 1 | 7.34 | 0.25 (≈ 0.696 µM) | 0.88 | Tmax [1]: 2 h; AUC(0-inf) [3]: 1300 ng·h/mL; Cmax [22]: 112 ng/mL; Vd [23]: 6.21 L/kg
O=C1c2ccccc2-n2c1nc1c(c2=O)CCCC1 | 4.67 | 73.4 (≈ 18.5 µg/mL) | 2030 | 18 | 52.4 | 8.7 (≈ 34.5 µM) | 53 (≈ 13.4 µg/mL) | 30.1 | 0.043 | 85.4 | 16500 | 19900 | 10.5 (≈ 41.6 µM) | 54.9 (≈ 13.8 µg/mL) | 1 | 5.67 | > 1 | 6.29 | 0.5 (≈ 1.98 µM) | 3.98 | half-life [24]: 4.99 h; log10cfu [25]: 6.6; Activity (Salmonella typhimurium [26]): Non-toxic; Tmax [27]: 0.5 h; log10cfu [28]: 4.89; Activity (Salmonella typhimurium [29]): >= 25 ug; AUC(0-inf) [30]: 2570 ng·h/mL; AUC(0-inf) [31]: 5280 ng·h/mL; log10cfu [32]: 6.5; Activity (Salmonella typhimurium [33]): Non-toxic; Activity (Salmonella typhimurium [34]): >= 25 ug; Tmax [35]: 1.5 h; log10cfu [36]: 4.88; Cmax [37]: 2260 ng/mL; Activity (Salmonella typhimurium [38]): Non-toxic; Cmax [39]: 1930 ng/mL; Activity (Salmonella typhimurium [40]): Non-toxic; Vd [23]: 1.62 L/kg
